{"source": "ChEMBL document CHEMBL3792331", "about": "“Identification and synthesis of potent and selective pyridyl-isoxazole based agonists of sphingosine-1-phosphate 1 (S1P1)” (Bioorg Med Chem Lett, 2016)", "key": {"[1]": {"test": "Clearance in rat at 2 mg/kg, iv", "type": "ADME, organism-based", "details": "in vivo"}, "[2]": {"system": "Mus musculus", "test": "Ratio of Cmax to Cmin in mouse at 5 mg/kg, po", "type": "ADME, organism-based", "details": "in vivo"}, "[3]": {"system": "CHO", "test": "Selectivity index, ratio of EC50 for agonist activity at human S1P5 receptor to EC50 for agonist activity at human S1P1 receptor expressed in CHO cell membranes", "type": "cell-based"}, "[4]": {"system": "Rattus norvegicus", "test": "Anti-inflammatory activity in Lewis rat complete Freund's adjuvant-induced arthritis model of human rheumatoid arthritis assessed as reduction in hind paw swelling at 0.5 and 3 mg/kg, po QD for 21 days starting at day 0 by plethysmometry", "type": "functional, organism-based", "how_it_was_run": "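Male Lewis rats given complete Freund's adjuvant with heat-killed Mycobacterium butyricum subcutaneously at the tail base. Dosed orally once daily for 21 days from day 0. Hind paw volume measured by water displacement plethysmometry at baseline and over three weeks; increase above baseline calculated. Compared with vehicle, p<0.05.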"}, "[5]": {"test": "Protein binding in monkey plasma", "type": "ADME, cell-free, Macaca mulatta", "details": "rhesus monkey, read-out: PPB (converted)"}, "[6]": {"target": "T1, Cytochrome P450 2B6 (Homo sapiens, UniProt P20813)", "T1 sequence (P20813 whole entry)": "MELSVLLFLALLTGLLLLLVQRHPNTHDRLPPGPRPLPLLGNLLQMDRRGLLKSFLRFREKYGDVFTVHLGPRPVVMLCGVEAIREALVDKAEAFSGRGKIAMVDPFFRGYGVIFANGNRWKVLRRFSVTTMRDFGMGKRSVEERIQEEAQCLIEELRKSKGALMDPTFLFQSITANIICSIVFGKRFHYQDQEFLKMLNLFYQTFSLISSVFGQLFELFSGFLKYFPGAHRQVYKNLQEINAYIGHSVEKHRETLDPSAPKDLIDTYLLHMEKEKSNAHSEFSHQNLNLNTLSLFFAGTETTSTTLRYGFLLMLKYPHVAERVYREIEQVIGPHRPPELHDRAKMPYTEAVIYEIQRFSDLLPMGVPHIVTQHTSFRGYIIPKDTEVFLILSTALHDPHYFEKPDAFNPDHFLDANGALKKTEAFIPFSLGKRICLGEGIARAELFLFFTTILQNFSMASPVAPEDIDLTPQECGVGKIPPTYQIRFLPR", "test": "Inhibition of CYP2B6 (unknown origin)", "type": "ADME"}, "[7]": {"system": "Liver microsome", "test": "Stability in rat liver microsomes assessed as compound remaining", "type": "ADME"}, "[8]": {"test": "Half life in rat at 2 mg/kg, iv", "type": "ADME, organism-based", "details": "in vivo"}, "[9]": {"system": "Plasma", "test": "Ratio of plasma concentration Lewis rat at 1 mg/kg, po after 4 hrs to plasma concentration Lewis rat at 1 mg/kg, po after 24 hrs", "type": "ADME, organism-based", "details": "in vivo", "how_it_was_run": "(§1)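 Lewis rats given 1.0 mg/kg orally as solution or suspension in vehicle. Plasma drug concentration measured in blood drawn at 4 h and 24 h; 4 h/24 h ratio taken from these values.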"}, "[10]": {"test": "Volume of distribution at steady state in cynomolgus monkey at 1 mg/kg, iv", "type": "ADME, organism-based, Macaca fascicularis", "details": "in vivo, read-out: Vdss", "how_it_was_run": "(§2)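 Multi-species pharmacokinetic study with separate iv and oral dosing arms. Steady-state volume of distribution was taken from the iv arm: 2 mg/kg in mouse and rat, 1 mg/kg in cynomolgus monkey and dog. Oral doses in the same study were 5 mg/kg in mouse and rat and 1 mg/kg in monkey and dog.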"}, "[11]": {"species": "Homo sapiens", "test": "Inhibition of sodium channel (unknown origin) at 10 uM under 1 and 4 Hz condition by patch clamp assay"}, "[12]": {"test": "Stability in mouse liver microsomes assessed as compound remaining", "type": "ADME"}, "[13]": {"test": "Oral bioavailability in cynomolgus monkey at 1 mg/kg", "type": "ADME, organism-based, Macaca fascicularis", "details": "in vivo"}, "[14]": {"system": "CHO", "test": "Selectivity index, ratio of EC50 for agonist activity at human S1P4 receptor to EC50 for agonist activity at human S1P1 receptor expressed in CHO cell membranes", "type": "cell-based"}, "[15]": {"test": "Oral bioavailability in mouse at 5 mg/kg", "type": "ADME, organism-based", "details": "in vivo"}, "[16]": {"test": "Plasma concentration Lewis rat at 1 mg/kg, po after 4 hrs", "type": "ADME, organism-based", "how_it_was_run": "as §1"}, "[17]": {"system": "Canis familiaris", "test": "Clearance in dog at 1 mg/kg, iv relative to hepatic blood flow", "type": "ADME, organism-based, Canis lupus familiaris, Liver", "details": "in vivo"}, "[18]": {"test": "Oral bioavailability in dog at 1 mg/kg", "type": "ADME, organism-based, Canis lupus familiaris", "details": "in vivo"}, "[19]": {"test": "Clearance in cynomolgus monkey at 1 mg/kg, iv", "type": "ADME, organism-based, Macaca fascicularis", "details": "in vivo"}, "[20]": {"test": "Half life in mouse at 2 mg/kg, iv", "type": "ADME, organism-based", "details": "in vivo"}, "[21]": {"test": "Selectivity index, ratio of EC50 for agonist activity at human S1P3 receptor expressed in EDG3-Ga15-bla HEK293T cell membranes to EC50 for agonist activity at human S1P1 receptor expressed in CHO cell membranes", "type": "cell-based", "how_it_was_run": "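S1P3/S1P1 ratio of GTPγ[35S] EC50s. Membranes from EDG3-Ga15-bla HEK293T (S1P3) or S1P1/CHO cells, […], 0.2 nM final [35S]GTP. HEPES pH 7.5 buffer with MgCl2, NaCl, EGTA, DTT, GDP, BSA and saponin. 45 min at room temperature, filtration read-out. Each EC50 taken at 50% of the compound's own Ymax.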"}, "[22]": {"test": "Protein binding in dog plasma", "type": "ADME, cell-free, Canis lupus familiaris", "details": "read-out: PPB (converted)"}, "[23]": {"target": "Cytochrome P450 2D6 (Homo sapiens, UniProt P10635)", "sequence (P10635 whole entry)": "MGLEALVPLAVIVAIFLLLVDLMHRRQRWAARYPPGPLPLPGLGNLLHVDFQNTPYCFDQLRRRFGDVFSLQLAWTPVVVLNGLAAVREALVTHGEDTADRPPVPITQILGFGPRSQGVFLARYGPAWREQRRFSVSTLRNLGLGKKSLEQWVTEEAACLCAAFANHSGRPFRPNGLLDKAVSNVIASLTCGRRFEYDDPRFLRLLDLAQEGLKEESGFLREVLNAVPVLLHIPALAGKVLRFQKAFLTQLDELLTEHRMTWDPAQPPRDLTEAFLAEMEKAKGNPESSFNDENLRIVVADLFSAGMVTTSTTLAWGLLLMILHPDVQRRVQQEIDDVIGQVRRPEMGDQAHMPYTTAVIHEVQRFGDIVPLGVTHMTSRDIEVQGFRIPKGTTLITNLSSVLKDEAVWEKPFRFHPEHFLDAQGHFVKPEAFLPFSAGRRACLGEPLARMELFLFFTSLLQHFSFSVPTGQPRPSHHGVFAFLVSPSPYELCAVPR", "test": "Inhibition of CYP2D6 (unknown origin)", "type": "ADME"}, "[24]": {"target": "Sphingosine 1-phosphate receptor 1 (Homo sapiens, UniProt P21453)", "sequence (P21453 whole entry)": "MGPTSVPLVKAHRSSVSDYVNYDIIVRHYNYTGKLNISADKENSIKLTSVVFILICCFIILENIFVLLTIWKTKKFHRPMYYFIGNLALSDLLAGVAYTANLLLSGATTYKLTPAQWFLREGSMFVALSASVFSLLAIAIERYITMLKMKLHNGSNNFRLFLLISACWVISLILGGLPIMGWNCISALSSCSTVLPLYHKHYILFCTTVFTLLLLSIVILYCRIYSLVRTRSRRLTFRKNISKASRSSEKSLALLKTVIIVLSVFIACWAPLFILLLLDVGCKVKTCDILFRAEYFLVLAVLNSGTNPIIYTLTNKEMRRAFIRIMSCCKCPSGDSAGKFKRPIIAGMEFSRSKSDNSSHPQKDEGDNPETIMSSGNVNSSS", "test": "Agonist activity at human S1P1 receptor expressed in CHO cell membranes assessed as stimulation of [35S]GTPgamma binding incubated for 45 mins by liquid scintillation counting method", "how_it_was_run": "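Membranes from S1P1/CHO cells (S1P1) or EDG3-Ga15-bla HEK293T cells (S1P3), final protein […], with 3-fold compound dilutions. Buffer: 20 mM HEPES pH 7.5, 10 mM MgCl2, 150 mM NaCl, 1 mM EGTA, 1 mM DTT, GDP, 0.1% fatty acid free BSA, saponin. [35S]GTP 0.2 nM final. Room temperature, 45 min. Filtered, washed with water, dried 60 °C. EC50 taken at 50% of each compound's Ymax.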"}, "[25]": {"test": "Volume of distribution at steady state in mouse at 2 mg/kg, iv", "type": "ADME, organism-based", "details": "in vivo, read-out: Vdss", "how_it_was_run": "as §2"}, "[26]": {"target": "T2, Cytochrome P450 2C8 (Homo sapiens, UniProt P10632)", "T2 sequence (P10632 whole entry)": "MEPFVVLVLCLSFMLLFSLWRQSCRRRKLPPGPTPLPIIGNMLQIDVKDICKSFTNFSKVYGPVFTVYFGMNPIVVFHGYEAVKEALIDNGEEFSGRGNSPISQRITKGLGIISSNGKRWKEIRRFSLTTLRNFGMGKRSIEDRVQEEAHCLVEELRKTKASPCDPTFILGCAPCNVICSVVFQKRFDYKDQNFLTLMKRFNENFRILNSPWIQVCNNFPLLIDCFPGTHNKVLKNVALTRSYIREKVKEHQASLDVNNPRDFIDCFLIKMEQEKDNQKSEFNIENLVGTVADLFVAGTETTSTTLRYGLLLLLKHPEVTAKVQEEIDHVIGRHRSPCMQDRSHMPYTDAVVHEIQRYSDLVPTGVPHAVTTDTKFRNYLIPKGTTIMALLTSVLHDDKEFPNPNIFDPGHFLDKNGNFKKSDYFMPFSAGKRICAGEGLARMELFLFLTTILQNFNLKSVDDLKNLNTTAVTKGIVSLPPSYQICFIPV", "test": "Inhibition of CYP2C8 (unknown origin)", "type": "ADME"}, "[27]": {"test": "Half life in dog at 1 mg/kg, iv", "type": "ADME, organism-based, Canis lupus familiaris", "details": "in vivo"}, "[28]": {"target": "hERG (KCNH2) (Homo sapiens, UniProt Q12809)", "sequence (Q12809 whole entry)": "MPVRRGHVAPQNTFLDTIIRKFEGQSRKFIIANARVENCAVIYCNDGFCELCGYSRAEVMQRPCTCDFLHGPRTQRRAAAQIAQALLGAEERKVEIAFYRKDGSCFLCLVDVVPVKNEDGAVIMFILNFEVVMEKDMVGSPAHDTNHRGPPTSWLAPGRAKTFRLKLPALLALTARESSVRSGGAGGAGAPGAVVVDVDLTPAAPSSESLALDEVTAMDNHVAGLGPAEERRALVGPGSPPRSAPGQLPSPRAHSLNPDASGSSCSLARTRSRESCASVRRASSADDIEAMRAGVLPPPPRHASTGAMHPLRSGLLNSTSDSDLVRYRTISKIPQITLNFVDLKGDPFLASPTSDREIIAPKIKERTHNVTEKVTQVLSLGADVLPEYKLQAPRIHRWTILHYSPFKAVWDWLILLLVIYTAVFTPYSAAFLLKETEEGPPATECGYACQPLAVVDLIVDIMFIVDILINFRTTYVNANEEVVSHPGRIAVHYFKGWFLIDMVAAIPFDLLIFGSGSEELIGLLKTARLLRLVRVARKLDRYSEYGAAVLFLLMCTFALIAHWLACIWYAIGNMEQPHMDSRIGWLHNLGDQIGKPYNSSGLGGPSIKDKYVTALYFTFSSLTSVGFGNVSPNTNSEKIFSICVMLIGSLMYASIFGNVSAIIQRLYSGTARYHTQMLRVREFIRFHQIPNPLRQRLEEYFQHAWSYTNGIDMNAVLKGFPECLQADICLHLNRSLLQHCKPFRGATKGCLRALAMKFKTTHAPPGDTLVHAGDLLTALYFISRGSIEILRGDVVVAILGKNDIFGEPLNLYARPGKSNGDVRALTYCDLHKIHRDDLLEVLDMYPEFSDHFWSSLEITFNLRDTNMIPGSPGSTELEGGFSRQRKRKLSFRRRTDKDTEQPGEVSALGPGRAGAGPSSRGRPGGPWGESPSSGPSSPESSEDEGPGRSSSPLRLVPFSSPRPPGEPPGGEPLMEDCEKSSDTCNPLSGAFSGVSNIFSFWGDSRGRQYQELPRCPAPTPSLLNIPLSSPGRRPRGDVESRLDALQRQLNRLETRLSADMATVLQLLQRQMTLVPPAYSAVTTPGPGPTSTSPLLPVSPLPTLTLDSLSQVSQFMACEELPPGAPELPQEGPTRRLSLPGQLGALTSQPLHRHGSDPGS", "test": "Inhibition of human ERG at 30 uM by patch clamp assay"}}, "data": [{"smiles": "O=C(O)C1CN(Cc2ccc(-c3noc(-c4onc(-c5ccccn5)c4C(F)(F)F)n3)cc2)C1", "values": [{"measurement": "clearance", "setting": "[1]", "result": 1, "unit": "mL/min/kg"}, {"measurement": "Ratio", "setting": "[2]", "result": 2.8}, {"measurement": "Ratio EC50", "setting": "[3]", "result": 3.2}, {"measurement": "Activity", "setting": "[4]", "result": "Dose-dependent effect"}, {"measurement": "fraction unbound", "setting": "[5]", "result": 0.065}, {"measurement": "IC50", "setting": "[6]", "result": "> 40", "unit": "µM"}, {"measurement": "Stability", "setting": "[7]", "result": 100, "unit": "%"}, {"measurement": "half-life", "setting": "[8]", "result": 4.8, "unit": "h"}, {"measurement": "Ratio", "setting": "[9]", "result": 47}, {"measurement": "Vd", "setting": "[10]", "result": 0.5, "unit": "L/kg"}, {"measurement": "inhibition", "setting": "[11]", "result": "< 5", "unit": "%"}, {"measurement": "Stability", "setting": "[12]", "result": 100, "unit": "%"}, {"measurement": "bioavailability", "setting": "[13]", "result": 12, "unit": "%"}, {"measurement": "Ratio EC50", "setting": "[14]", "result": 3.2}, {"measurement": "bioavailability", "setting": "[15]", "result": 70, "unit": "%"}, {"measurement": "concentration at 4 h", "setting": "[16]", "result": 2510, "unit": "nM"}, {"measurement": "CL", "setting": "[17]", "result": 8.4, "unit": "%"}, {"measurement": "bioavailability", "setting": "[18]", "result": 87, "unit": "%"}, {"measurement": "clearance", "setting": "[19]", "result": 14, "unit": "mL/min/kg"}, {"measurement": "half-life", "setting": "[20]", "result": 4.5, "unit": "h"}, {"measurement": "Ratio EC50", "setting": "[21]", "result": 4100}, {"measurement": "fraction unbound", "setting": "[22]", "result": 0.274}, {"measurement": "IC50", "setting": "[23]", "result": "> 40", "unit": "µM"}, {"measurement": "EC50", "setting": "[24]", "result": 0.00071, "unit": "µM"}, {"measurement": "Vd", "setting": "[25]", "result": 0.1, "unit": "L/kg"}, {"measurement": "IC50", "setting": "[26]", "result": "> 40", "unit": "µM"}, {"measurement": "half-life", "setting": "[27]", "result": 6.1, "unit": "h"}, {"measurement": "inhibition at 30 µM", "setting": "[28]", "result": 34, "unit": "%"}]}]}
